Compound activity from PubChem.
Hits are enriched below; roughly 3.5% of the tested compounds scored in any of these assays.
RGS4 pot: potentiators or activators of RGS4 | HEK293 M3R/inducible RGS4, carbachol calcium flux Fluo4; hits give low values | B-score at 10 µM | 310,000 compounds, 0.92% hits | AID 463111;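 active = B-score of the integrated calcium signal more than 4 SD below the library mean, with starting fluorescence not abnormally high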;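 also: negative B-score means reduced calcium response which marks RGS4 activation or potentiation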
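Also added: carbachol at ECmax as muscarinic agonist stimulus; Assay system: HEK293 cells with stable M3R and inducible RGS4; Timing: overnight RGS4 induction, 30 min dye load 37 °C, 20 min compound RT; Measured by: Fluo4-AM (2 µM) calcium-flux fluorescence, kinetic read.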
MrgX1 antagonist: antagonists of human MrgX1 receptor | 310,000 compounds, 1.3% hits | Q96LB2 | MRGX1-HEK293 calcium flux, Fluo-4, BAM8-22 antagonism; hits give low values | AID 588676 | B-score at 10 µM;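 active = calcium-response B-score plate-corrected more than 3 library SD below zero, starting fluorescence within 5 deviations, no agonist response on first addition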;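 also: peak minus trough fluorescence over baseline after final BAM8-22 challenge near maximal dose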
Target sequence (Q96LB2 whole entry, looked up): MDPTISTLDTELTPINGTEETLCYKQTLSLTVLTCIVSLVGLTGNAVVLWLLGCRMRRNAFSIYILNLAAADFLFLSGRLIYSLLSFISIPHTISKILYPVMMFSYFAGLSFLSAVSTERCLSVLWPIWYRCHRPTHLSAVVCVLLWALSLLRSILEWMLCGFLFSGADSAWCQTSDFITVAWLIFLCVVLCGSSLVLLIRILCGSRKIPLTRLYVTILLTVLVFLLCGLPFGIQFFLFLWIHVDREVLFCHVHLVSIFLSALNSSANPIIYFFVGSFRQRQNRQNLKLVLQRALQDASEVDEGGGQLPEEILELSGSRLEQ
RGS4 inh: human RGS4 inhibition | B-score at 10 µM | P49798 | AID 463165 | HEK293 M3R/RGS4 inducible, Fluo-4 calcium flux; hits give high values; triggered by carbachol at its EC20 | 310,000 compounds, 0.45% hits;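 active = B-score, a plate-corrected calcium signal, over three deviations above library mean, with baseline fluorescence within five deviations of library mean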;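 also: RGS4 expression induced by doxycycline in cells with stable M3 receptor; B-score is computed from the integrated fluorescence ratio over baseline after carbachol; higher B-score means a larger calcium signal and so more RGS4 inhibition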
Target sequence (P49798 whole entry, looked up): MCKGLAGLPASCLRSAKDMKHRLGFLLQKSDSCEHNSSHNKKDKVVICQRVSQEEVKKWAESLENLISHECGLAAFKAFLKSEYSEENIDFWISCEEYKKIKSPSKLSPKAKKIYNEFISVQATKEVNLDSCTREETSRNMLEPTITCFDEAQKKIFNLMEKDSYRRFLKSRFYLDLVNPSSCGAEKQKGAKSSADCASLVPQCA
MrgX1 ag: agonists of human MrgX1 receptor; Q96LB2; MrgX1-HEK293 cells, Fluo-4 calcium fluorescence, agonist mode; hits give high values; B-score at 10 µM; 310,000 compounds, 0.44% hits; AID 588627;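 active = calcium response B-score plate-corrected fluorescence ratio at least 3 library SD, with starting fluorescence B-score inside 5 SD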
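Assay system: stable human MrgX1 HEK293 cell line. Quantity: 15,000 cells per well. Schedule: cells plated overnight, dye loaded 0.5 h 37 °C, 0.5 h room temperature. Detection: Fluo-4 NW calcium-flux fluorescence, kinetic read. Read-out basis: peak-minus-minimum fluorescence over baseline, converted to B scores. Control set: positive and negative control wells on each plate.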
MrgX1 allo act: human MrgX1 positive allosteric modulation, primary screen | Q96LB2 | MrgX1-HEK293, Fluo-4 calcium flux, FDSS; hits give high values | B-score at 10 µM | 310,000 compounds, 0.63% hits | AID 588675;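 active = plate-corrected calcium response at least 3 library SD above typical, normal starting fluorescence, not activating the receptor alone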;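 also: compound read alongside a low EC10 to EC30 dose of BAM8-22 agonist; peak minus trough fluorescence over baseline measured at the second addition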
MrgX1 ant reconf: confirmation of human MrgX1 receptor antagonists. shares compounds with MrgX1 antagonist. MrgX1-HEK293, BAM8-22 calcium flux, Fluo-4; hits give low values. remaining BAM8-22 calcium response % of control (hits give low values), % at 10 µM. 2,300 compounds, 19% hits;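 active = remaining agonist calcium response no higher than 100% minus 3 SD of agonist-only control wells, with starting fluorescence near control levels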;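 also: agonist BAM8-22 given at a near maximal EC90 to ECmax level; peak minus minimum fluorescence divided by baseline after agonist addition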
HEK293 Ca flux: activity in parental HEK293 cells lacking MrgX1. shares compounds with MrgX1 antagonist. Fluo-4 calcium fluorescence, FDSS. fluorescence ratio F(max-min)/F0 at 10 µM. 4,000 compounds, 2% hits. AID 624111;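 active = duplicate-averaged calcium fluorescence ratio at least three times the standard deviation of buffer wells, a nonspecific response in parental cells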
HEK293 Ca counter: MrgX1 allosteric activator counter-screen hit in parental HEK293 cells. shares compounds with MrgX1 antagonist. parental HEK293 calcium flux, Fluo-4 fluorescence ratio; hits give high values. fluorescence ratio F(max-min)/F0 at 10 µM. 4,000 compounds, 0.4% hits;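 active = calcium fluorescence ratio, averaged over duplicates, at least 3 SD of the buffer-well ratio, meaning a nonspecific response in receptor-free cells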;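 also: untransfected parental HEK293 lacking MrgX1 used as counterscreen for MrgX1 allosteric activators; fluorescence change taken during the second addition on a kinetic imager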
HEK293 Ca cntr2: MrgX1 activator counter-screen hit in parental HEK293 cells; shares compounds with MrgX1 antagonist; Fluo-4 calcium fluorescence (FDSS); hits give high values; fluorescence ratio F(max-min)/F0 at 10 µM; 4,000 compounds, 8.7% hits; AID 624115;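 active = calcium fluorescence ratio at least three times the spread of buffer wells, meaning a non-specific response in parental cells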
The depositor's hits bear a star; i = inactive; x = no result given.

SMILES	RGS4 pot	MrgX1 antagonist	RGS4 inh	MrgX1 ag	MrgX1 allo act	MrgX1 ant reconf	HEK293 Ca flux	HEK293 Ca counter	HEK293 Ca cntr2
CCOC(=O)N/C(N)=N/c1nc2ccccc2s1	i	-7.65*	i	i	i	i	i	i	i
COc1ccc(N2CCOCC2)c(NC(=O)COc2cccc(C)c2)c1	i	i	i	i	i	x	x	x	x
Cc1ccc(C(NC(=O)c2ccccc2)C(Cl)(Cl)Cl)cc1 (stereo not drawn)	i	i	i	i	i	x	x	x	x
Cc1cccc(NS(=O)(=O)c2cc(C(=O)OCC(=O)Nc3cc(C)on3)ccc2C)c1	i	-5.02*	i	i	i	i	i	i	i
CN(C)CCN1CC(O)=C(c2nc3ccccc3s2)C1=N	i	-5.67*	i	i	i	i	i	i	i
CCOC(=O)c1cc(C)nc(Sc2ccc(C)cc2)c1C#N	i	i	i	i	i	x	x	x	x
CCOC(=O)CC1C(=O)NCCN1C(=O)c1c(Cl)cccc1Cl (stereo not drawn)	i	i	i	i	i	x	x	x	x
Cn1c(SCC(=O)Nc2ccc3[nH]c(=O)[nH]c3c2)nnc1-c1ccccc1	i	i	i	i	i	x	x	x	x
CC(=O)NC1CC2CCCC(C1)N2S(=O)(=O)c1ccccc1 (stereo not drawn)	i	-8.79*	i	i	i	i	i	i	i
Cc1ccccc1CC(=O)Nc1ccc(C(=O)N2CCCC2)cc1	i	i	i	i	i	x	x	x	x
Cc1ccc(C(=O)Nn2c(O)c(C=C3N=c4ccccc4=N3)sc2=S)cc1	i	i	i	i	i	x	x	x	x
COc1ccc(C)c2sc(=NC(=O)c3cccc(N4C(=O)CCC4=O)c3)n(C)c12	i	i	i	i	i	x	x	x	x
CCOC(=O)c1sc(NC(=O)CSc2nc3c(cc2C#N)CCCCCC3)c(C#N)c1C	i	i	i	i	i	x	x	x	x
CC(C)[C@H](NC(=O)[C@H]1N2C(=O)c3ccccc3C2SC1(C)C)C(=O)NCc1ccco1 (stereo partly drawn)	i	i	i	i	i	x	x	x	x
CN1CCCN(C(=O)CSc2ccccc2)CC1	i	i	i	i	i	x	x	x	x
CC1(C)CC(=O)c2c(-c3cccs3)n[nH]c2C1	i	-5.43*	i	i	i	i	i	i	i
CCCCCNC(=O)c1cc(S(=O)(=O)N2CCCCC2)ccc1F	i	-7.91*	i	i	i	i	i	i	i
Cc1ccc(C(=O)NC(C)c2ccc(-n3ccnc3)cc2)o1 (stereo not drawn)	i	i	i	i	i	x	x	x	x
Cc1cc(N2CCN(C)CC2)nc2ccc(NC(=O)CCC3CCCC3)cc12	i	i	i	i	i	x	x	x	x
Cc1[nH]ccc(=O)c1OCc1c(Cl)cccc1Cl	i	-6.66*	i	i	i	i	i	i	i
O=C(CSc1nnc(CN2CCCCCC2=O)n1-c1ccccn1)NCC(F)(F)F	i	-4.61*	i	i	i	i	i	i	i
O=C(NC(=O)N1CCN(c2ccc([N+](=O)[O-])cn2)CC1)c1c(Cl)cccc1Cl	i	i	i	i	i	x	x	x	x
CCOC(=O)c1cccc(C(=O)Nc2nc3ccc(OC)cc3s2)n1	i	-5.03*	i	i	i	i	i	i	i
Cn1cc(C(=O)NS(=O)(=O)Nc2ccc(Br)cn2)c2ccccc21	i	i	i	i	i	x	x	x	x
CCOC(=O)CCc1c(C)nc2cc(C3CCCN(C(=O)OC(C)(C)C)C3)[nH]n2c1=O (stereo not drawn)	x	-5.38*	x	i	i	i	i	i	i
SMILES	RGS4 pot	MrgX1 antagonist	RGS4 inh	MrgX1 ag	MrgX1 allo act	MrgX1 ant reconf	HEK293 Ca flux	HEK293 Ca counter	HEK293 Ca cntr2
S=C1CCC(c2ccc(Br)cc2)=NN1c1ccccc1	i	i	i	i	i	x	x	x	x
CC(/C=C/c1ccccc1)=N/NC(=O)Cn1nnc(N)n1	i	i	i	i	i	x	x	x	x
COc1ccc(C(=O)N(C)Cc2ccccc2)cc1Br	i	i	i	i	i	x	x	x	x
COC(=O)c1cc(OC)c(OC)cc1NC(=S)N1CCCCC1	i	-6.76*	i	i	i	i	i	i	i
Cc1ccc(S(=O)(=O)N2CCOCC2)cc1C(=O)Nc1nc(-c2cccnc2)cs1	i	-12.7*	i	i	i	i	i	i	i
O=C(O)c1ccc(N=NN2CCCCCC2)cc1	i	i	i	i	i	x	x	x	x
Cc1ccc(OCc2nc(-c3ccc(Cl)cc3)n[nH]2)cc1	i	i	i	i	i	x	x	x	x
O=C(c1ccc(Br)o1)N1CCN(C23CC4CC(CC(C4)C2)C3)CC1	i	-5.02*	i	i	i	i	i	i	i
CCOC(=O)c1nnn(-c2nonc2-n2cccc2)c1CCl	i	i	i	i	i	x	x	x	x
CCCn1c(/N=C/c2ccccc2O)nc2ccccc21	i	i	i	i	i	x	x	x	x
Cc1cccc(NC(=O)c2ccccc2NC(=O)C2CCCCC2)c1C	i	-4.97*	i	i	i	i	i	i	i
CC(C)=CCCC(C)NC(=O)NC1CCCCC1 (stereo not drawn)	i	i	i	i	i	x	x	x	x
CNC(=O)COC(=O)c1nc(-n2nc(C)cc2C)ccc1Cl	i	-6.77*	i	i	i	i	i	i	i
S=C(NCc1ccc(Cl)cc1Cl)NC1CCCCC1	i	-4.59*	i	i	i	59.6%*	i	i	i
COC(=O)[C@]1(C)N[C@H](c2ccc(SC3CCCCC3)cc2)[C@@H]2C(=O)N(C)C(=O)[C@@H]21	i	-7.92*	i	i	i	i	i	i	i
COc1ccc(/C(O)=C2/C(=O)C(=O)N(c3ncccn3)C2c2ccc(F)cc2)cc1 (stereo not drawn)	i	i	i	i	i	x	x	x	x
